Active and inactive are the calls of the source. No cut-off for these calls is given here.
Tests used:
[1] = biological target: Nitric oxide sythases; iNOS & nNOS (Homo sapiens) (UniProt P29475+P35228); experiment: Selectivity ratio of IC50 for human recombinant iNOS to IC50 for human recombinant nNOS
Homo sapiens = organism: Homo sapiens; experiment: Selectivity ratio of IC50 for human recombinant eNOS to IC50 for human recombinant nNOS
Nitric oxide synthase 1 [2] = biological target: Nitric oxide synthase 1 (Homo sapiens, UniProt P29475); experiment: Inhibition of human recombinant nNOS expressed in baculovirus infected insect Sf9 cells assessed as conversion of [3H]L-arginine to [3H]L-citrulline incubated for 15 mins prior to substrate addition measured after 45 mins by liquid scintillation counting
[3] = biological target: Nitric oxide synthase, inducible (Homo sapiens, UniProt P35228); experiment: Inhibition of human recombinant iNOS expressed in baculovirus infected insect Sf9 cells assessed as conversion of [3H]L-arginine to [3H]L-citrulline incubated for 15 mins prior to substrate addition measured after 45 mins by liquid scintillation counting
Nitric oxide synthase 3 [4] = biological target: T1, Nitric oxide synthase 3 (Homo sapiens, UniProt P29474); experiment: Inhibition of human recombinant eNOS expressed in baculovirus infected insect Sf9 cells assessed as conversion of [3H]L-arginine to [3H]L-citrulline incubated for 15 mins prior to substrate addition measured after 45 mins by liquid scintillation counting
T1 sequence (P29474 whole entry): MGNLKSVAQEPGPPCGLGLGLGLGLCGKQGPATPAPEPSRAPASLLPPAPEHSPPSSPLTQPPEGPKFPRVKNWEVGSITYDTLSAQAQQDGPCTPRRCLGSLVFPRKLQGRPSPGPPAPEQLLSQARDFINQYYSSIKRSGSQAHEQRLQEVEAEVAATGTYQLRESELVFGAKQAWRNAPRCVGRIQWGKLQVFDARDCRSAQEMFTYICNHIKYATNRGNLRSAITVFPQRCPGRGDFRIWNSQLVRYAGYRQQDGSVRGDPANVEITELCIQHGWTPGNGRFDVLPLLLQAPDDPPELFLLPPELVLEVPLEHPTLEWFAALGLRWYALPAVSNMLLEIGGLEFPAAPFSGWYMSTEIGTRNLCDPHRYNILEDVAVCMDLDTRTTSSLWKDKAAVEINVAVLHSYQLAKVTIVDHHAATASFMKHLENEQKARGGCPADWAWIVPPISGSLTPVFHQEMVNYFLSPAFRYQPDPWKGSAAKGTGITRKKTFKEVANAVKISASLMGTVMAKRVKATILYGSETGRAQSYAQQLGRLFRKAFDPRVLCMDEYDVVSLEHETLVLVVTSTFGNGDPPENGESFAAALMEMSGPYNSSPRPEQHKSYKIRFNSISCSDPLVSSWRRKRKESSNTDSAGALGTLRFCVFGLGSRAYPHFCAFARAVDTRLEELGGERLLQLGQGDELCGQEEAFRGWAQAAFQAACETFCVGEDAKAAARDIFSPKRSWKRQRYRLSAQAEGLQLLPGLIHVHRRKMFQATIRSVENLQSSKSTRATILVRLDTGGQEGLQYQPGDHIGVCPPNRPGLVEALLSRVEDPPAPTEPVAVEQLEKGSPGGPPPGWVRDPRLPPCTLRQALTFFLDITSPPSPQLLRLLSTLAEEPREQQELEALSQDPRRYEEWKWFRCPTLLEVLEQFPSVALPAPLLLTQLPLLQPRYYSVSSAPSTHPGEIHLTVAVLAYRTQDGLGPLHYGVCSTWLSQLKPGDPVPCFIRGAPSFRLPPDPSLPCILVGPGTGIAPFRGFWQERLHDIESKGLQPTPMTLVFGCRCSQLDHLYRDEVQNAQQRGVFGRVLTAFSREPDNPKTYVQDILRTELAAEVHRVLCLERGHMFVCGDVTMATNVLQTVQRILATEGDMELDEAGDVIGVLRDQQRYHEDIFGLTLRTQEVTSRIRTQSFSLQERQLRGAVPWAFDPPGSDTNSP

[5] = biological target: 5-hydroxytryptamine receptor 5A (Homo sapiens) (UniProt P47898); experiment: Displacement of [3H]LSD from human recombinant 5-HT5a receptor expressed in HEK293 cells at 10 uM after 120 mins; assay type: cell-based
In short: (§1)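 Single-concentration (10 μM) radioligand binding screen. Specific binding = total minus nonspecific binding, with nonspecific binding taken in excess unlabeled ligand. Results were given as percent inhibition of control specific binding.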

Rattus norvegicus [6] = experiment: Analgesic activity in rat Chung model of neuropathic pain assessed as partial reversal of thermal hyperalgesia at 30 mg/kg, ip measured after 30 mins; details: route intraperitoneal
[7] = biological target: Muscarinic acetylcholine receptor M4 (Homo sapiens) (UniProt P08173); experiment: Displacement of [3H]4-DAMP from human recombinant muscarinic M4 receptor expressed in CHO cells at 10 uM after 60 mins; assay type: cell-based; in short: as §1
[8] = biological target: Adrenergic receptor alpha-2 (Rattus norvegicus) (UniProt P22086+P19328+P22909); experiment: Displacement of [3H]RX 821002 from rat cerebral cortex alpha2 adrenergic receptor at 10 uM after 60 mins; assay type: tissue-based; in short: as §1
[9] = biological target: Nitric oxide synthase, inducible (Rattus norvegicus, UniProt Q06518); experiment: Inhibition of rat recombinant iNOS expressed in baculovirus infected insect Sf9 cells assessed as conversion of [3H]L-arginine to [3H]L-citrulline incubated for 15 mins prior to substrate addition measured after 45 mins by liquid scintillation counting
[10] = biological target: Kappa-type opioid receptor (Rattus norvegicus) (UniProt P34975); experiment: Displacement of [3H]U 69593 from rat recombinant kappa opioid receptor expressed in CHO cells at 10 uM after 60 mins; assay type: cell-based; in short: as §1
Rattus norvegicus [11] = organism: Rattus norvegicus; experiment: Displacement of [3H]DTG from rat cerebral cortex sigma receptor at 10 uM after 120 mins; assay type: tissue-based; in short: as §1
[12] = biological target: T2, Sodium-dependent noradrenaline transporter (Homo sapiens, UniProt P23975); experiment: Displacement of [3H]nisoxetine from human recombinant norepinephrine transporter expressed in CHO cells after 120 mins; assay type: cell-based
[13] = biological target: Muscarinic acetylcholine receptor M2 (Homo sapiens) (UniProt P08172); experiment: Displacement of [3H]AF-DX 384 from human recombinant muscarinic M2 receptor expressed in CHO cells at 10 uM after 60 mins; assay type: cell-based; in short: as §1
Rattus norvegicus [14] = experiment: Analgesic activity in rat Chung model of neuropathic pain assessed as partial reversal of thermal hyperalgesia at 30 mg/kg, ip; assay type: functional, organism-based; parameters: dose 30 mg/kg
In short: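 Rats anesthetized with halothane; L5 and L6 spinal nerves exposed, isolated and tightly ligated with 4-0 silk suture distal to the DRG. After surgical recovery, hyperalgesia was read as paw withdrawal latency to radiant heat applied to the paw after intraperitoneal dosing.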

[15] = biological target: 5-hydroxytryptamine receptor 1B (Rattus norvegicus) (UniProt P28564); experiment: Displacement of [125I]CYP from rat cerebral cortex 5HT1B receptor at 10 uM after 120 mins in the presence of (-)propranolol; assay type: tissue-based; in short: as §1
[16] = biological target: Mu-type opioid receptor (Homo sapiens) (UniProt P35372); experiment: Displacement of [3H]DAMGO from human recombinant mu opioid receptor expressed in HEK 293 cells at 10 uM after 120 mins; assay type: cell-based; details: HEK293; in short: as §1
[17] = Cardiotoxicity in human arteries assessed as inhibition of acetylcholine-mediated vasorelaxation at 100 uM pretreated with U46619 prior to Ach challenge measured after 50 mins in presence of L-arginine; assay type: toxicity, tissue-based, Artery
Nitric oxide synthase 1 [18] = biological target: Nitric oxide synthase 1 (Rattus norvegicus, UniProt P29476); experiment: Inhibition of rat recombinant nNOS expressed in baculovirus infected insect Sf9 cells assessed as conversion of [3H]L-arginine to [3H]L-citrulline incubated for 15 mins prior to substrate addition measured after 45 mins by liquid scintillation counting
[19] = biological target: Muscarinic acetylcholine receptor M3 (Homo sapiens) (UniProt P20309); experiment: Displacement of [3H]4-DAMP from human recombinant muscarinic M3 receptor expressed in CHO cells at 10 uM after 60 mins; assay type: cell-based; in short: as §1
[20] = biological target: T2, Sodium-dependent noradrenaline transporter; experiment: Displacement of [3H]nisoxetine from human recombinant norepinephrine transporter expressed in CHO cells at 10 uM after 120 mins; assay type: cell-based; in short: as §1
[21] = Cardiotoxicity in human arteries assessed as inhibition of acetylcholine-mediated vasorelaxation at 100 uM pretreated with U46619 prior to Ach challenge measured after 50 mins; assay type: toxicity, tissue-based, Artery
In short: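 Human resistance artery rings (~2 mm) were wire-mounted in a myograph in Krebs-bicarbonate PSS gassed with 95% O2/5% CO2 at 37 °C, and isometric tension was recorded. After ≥30 min equilibration, rings received three KPSS (62.5 mM) challenges. Endothelial integrity was checked with U46619 (1 × 10⁻⁷ M) then ACh. Compound was added for 50 min without L-arginine, then rings were submaximally precontracted with U46619 before cumulative ACh (1 × 10⁻¹⁰ to 1 × 10⁻⁵ M).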

[22] = biological target: Muscarinic acetylcholine receptor M5 (Homo sapiens) (UniProt P08912); experiment: Displacement of [3H]4-DAMP from human recombinant muscarinic M5 receptor expressed in CHO cells at 10 uM after 60 mins; assay type: cell-based; in short: as §1
Nitric oxide synthase 3 [23] = biological target: Nitric oxide synthase 3 (Rattus norvegicus, UniProt Q62600); experiment: Inhibition of rat recombinant eNOS expressed in baculovirus infected insect Sf9 cells assessed as conversion of [3H]L-arginine to [3H]L-citrulline incubated for 15 mins prior to substrate addition measured after 45 mins by liquid scintillation counting
[24] = biological target: Muscarinic acetylcholine receptor M1 (Homo sapiens) (UniProt P11229); experiment: Displacement of [3H]pirenzepine from human recombinant muscarinic M1 receptor expressed in CHO cells at 10 uM after 60 mins; assay type: cell-based; in short: as §1
[25] = biological target: Voltage-gated inwardly rectifying potassium channel KCNH2 (Homo sapiens, UniProt Q12809); experiment: Inhibition of human Erg expressed in HEK293 cells by patch clamp assay
Sequence of Voltage-gated inwardly rectifying potassium channel KCNH2 (Q12809 whole entry): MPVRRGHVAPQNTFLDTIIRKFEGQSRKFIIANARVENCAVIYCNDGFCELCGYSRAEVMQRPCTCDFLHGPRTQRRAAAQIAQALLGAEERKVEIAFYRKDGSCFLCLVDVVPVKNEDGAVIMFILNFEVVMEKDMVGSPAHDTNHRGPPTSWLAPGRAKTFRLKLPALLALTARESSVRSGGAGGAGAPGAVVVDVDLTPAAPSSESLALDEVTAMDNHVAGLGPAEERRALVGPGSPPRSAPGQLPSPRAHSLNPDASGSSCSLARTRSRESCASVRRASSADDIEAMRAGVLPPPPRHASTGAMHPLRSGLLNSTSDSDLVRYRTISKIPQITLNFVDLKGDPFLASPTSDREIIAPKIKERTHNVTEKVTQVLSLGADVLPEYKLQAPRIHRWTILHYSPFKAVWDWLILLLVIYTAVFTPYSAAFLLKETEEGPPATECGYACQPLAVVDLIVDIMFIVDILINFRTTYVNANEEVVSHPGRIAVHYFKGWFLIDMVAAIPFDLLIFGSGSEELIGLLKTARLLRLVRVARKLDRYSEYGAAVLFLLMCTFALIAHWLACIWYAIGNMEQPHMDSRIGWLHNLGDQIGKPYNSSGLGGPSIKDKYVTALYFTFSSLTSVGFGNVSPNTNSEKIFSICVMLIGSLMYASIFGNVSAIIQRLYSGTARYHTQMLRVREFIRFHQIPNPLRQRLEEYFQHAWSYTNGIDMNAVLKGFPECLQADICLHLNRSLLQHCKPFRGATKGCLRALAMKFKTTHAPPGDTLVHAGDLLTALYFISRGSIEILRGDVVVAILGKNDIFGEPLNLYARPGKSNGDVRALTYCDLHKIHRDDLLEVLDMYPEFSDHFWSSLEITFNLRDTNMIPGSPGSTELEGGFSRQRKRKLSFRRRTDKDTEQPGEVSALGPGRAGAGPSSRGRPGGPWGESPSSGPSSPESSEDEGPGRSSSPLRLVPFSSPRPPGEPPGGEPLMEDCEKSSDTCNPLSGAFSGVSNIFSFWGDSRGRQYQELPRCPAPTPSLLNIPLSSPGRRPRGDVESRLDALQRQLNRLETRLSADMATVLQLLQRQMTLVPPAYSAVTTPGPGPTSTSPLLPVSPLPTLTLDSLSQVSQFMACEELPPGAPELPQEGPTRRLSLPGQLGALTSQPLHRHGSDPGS

Sequence of Nitric oxide synthase 1 (Homo sapiens, UniProt P29475) (P29475 whole entry): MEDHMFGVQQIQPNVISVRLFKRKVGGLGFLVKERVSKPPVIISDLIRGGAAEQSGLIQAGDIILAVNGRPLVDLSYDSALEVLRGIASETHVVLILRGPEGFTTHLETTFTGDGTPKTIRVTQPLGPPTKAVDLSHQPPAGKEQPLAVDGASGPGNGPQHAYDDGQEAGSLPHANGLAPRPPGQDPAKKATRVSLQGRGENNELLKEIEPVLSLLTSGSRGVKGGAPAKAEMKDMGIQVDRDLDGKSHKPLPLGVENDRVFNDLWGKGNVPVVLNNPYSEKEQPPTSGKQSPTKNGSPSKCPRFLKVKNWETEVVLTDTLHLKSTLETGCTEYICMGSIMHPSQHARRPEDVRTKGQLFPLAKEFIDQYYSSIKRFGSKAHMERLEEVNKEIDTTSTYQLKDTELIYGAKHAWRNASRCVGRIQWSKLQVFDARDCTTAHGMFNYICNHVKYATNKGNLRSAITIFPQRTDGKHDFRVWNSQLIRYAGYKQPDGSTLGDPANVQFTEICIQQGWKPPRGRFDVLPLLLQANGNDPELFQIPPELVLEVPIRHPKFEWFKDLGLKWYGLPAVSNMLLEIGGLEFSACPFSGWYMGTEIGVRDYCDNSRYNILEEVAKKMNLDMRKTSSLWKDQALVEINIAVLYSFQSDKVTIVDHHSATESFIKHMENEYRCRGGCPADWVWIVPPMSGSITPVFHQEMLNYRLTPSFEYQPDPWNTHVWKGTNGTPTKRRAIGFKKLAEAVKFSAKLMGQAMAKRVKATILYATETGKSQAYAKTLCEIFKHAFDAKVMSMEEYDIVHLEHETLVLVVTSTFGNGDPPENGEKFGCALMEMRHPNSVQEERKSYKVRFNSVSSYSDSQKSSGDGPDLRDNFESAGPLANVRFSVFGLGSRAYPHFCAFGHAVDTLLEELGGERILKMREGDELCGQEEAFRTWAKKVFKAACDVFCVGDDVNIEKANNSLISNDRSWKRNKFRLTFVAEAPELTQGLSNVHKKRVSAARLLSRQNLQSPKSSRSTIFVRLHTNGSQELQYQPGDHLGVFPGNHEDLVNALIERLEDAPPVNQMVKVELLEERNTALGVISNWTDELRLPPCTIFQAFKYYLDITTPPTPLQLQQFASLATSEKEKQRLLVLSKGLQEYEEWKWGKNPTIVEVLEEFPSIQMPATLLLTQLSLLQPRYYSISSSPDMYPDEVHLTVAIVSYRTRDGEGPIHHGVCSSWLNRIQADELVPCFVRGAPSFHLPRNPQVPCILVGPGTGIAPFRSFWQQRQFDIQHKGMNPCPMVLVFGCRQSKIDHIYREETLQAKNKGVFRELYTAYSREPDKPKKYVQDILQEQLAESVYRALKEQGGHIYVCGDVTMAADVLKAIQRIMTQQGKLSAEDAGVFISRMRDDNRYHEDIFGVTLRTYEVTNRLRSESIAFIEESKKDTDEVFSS
Sequence of Nitric oxide sythases; iNOS & nNOS (Homo sapiens) (P29475 whole entry, looked up): as the sequence (P29475 whole entry) above
Sequence of Nitric oxide sythases; iNOS & nNOS (Homo sapiens) (P35228 whole entry, looked up): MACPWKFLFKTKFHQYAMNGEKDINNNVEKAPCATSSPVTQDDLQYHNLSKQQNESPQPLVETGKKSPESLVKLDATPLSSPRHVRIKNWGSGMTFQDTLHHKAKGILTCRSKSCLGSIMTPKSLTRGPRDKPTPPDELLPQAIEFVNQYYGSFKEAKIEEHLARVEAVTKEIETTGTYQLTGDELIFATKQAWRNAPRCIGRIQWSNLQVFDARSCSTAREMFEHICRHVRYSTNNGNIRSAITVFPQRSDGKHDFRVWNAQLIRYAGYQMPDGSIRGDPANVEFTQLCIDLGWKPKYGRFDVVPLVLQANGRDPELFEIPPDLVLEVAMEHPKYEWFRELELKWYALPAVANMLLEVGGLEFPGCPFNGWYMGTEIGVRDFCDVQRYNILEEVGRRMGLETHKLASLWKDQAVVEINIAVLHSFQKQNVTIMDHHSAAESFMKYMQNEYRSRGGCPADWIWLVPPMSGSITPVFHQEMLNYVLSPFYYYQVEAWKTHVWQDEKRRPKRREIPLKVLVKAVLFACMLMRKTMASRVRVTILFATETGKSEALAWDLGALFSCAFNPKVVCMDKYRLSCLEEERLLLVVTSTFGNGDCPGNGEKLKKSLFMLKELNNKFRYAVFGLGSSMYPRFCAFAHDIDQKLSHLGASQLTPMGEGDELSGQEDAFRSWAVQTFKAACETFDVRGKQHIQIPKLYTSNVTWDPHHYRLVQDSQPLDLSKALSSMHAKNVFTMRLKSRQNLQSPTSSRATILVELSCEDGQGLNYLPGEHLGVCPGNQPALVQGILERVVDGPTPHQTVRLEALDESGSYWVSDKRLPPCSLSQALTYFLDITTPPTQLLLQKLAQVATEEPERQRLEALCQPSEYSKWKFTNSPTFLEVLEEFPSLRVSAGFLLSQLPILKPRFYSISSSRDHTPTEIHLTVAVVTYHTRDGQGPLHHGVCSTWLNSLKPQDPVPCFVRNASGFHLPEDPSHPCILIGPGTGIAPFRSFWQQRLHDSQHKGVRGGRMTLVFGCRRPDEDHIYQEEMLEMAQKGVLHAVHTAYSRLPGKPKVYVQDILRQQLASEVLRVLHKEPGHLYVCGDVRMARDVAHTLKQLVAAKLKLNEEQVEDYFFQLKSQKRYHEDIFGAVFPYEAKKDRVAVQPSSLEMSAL
Sequence of Nitric oxide synthase, inducible (Homo sapiens, UniProt P35228) (P35228 whole entry): as the sequence (P35228 whole entry, looked up) above
T2 sequence (P23975 whole entry): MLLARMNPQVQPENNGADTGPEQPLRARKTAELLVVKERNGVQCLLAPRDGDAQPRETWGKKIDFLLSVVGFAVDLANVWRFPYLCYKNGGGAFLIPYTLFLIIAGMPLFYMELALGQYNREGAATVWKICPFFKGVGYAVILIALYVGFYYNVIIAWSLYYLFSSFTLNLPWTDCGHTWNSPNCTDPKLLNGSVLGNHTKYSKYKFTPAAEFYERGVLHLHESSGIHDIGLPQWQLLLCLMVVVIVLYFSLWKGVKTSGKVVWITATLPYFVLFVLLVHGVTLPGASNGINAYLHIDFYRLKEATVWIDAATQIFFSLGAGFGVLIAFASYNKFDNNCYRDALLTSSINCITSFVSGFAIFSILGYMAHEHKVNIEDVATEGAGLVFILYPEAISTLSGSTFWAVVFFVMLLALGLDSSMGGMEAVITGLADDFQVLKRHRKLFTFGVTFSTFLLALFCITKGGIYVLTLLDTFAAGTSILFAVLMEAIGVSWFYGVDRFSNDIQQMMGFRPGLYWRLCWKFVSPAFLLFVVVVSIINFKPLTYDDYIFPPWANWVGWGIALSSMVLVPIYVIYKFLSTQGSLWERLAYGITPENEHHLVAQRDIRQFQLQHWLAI
Sequence of Muscarinic acetylcholine receptor M3 (Homo sapiens) (P20309 whole entry, looked up): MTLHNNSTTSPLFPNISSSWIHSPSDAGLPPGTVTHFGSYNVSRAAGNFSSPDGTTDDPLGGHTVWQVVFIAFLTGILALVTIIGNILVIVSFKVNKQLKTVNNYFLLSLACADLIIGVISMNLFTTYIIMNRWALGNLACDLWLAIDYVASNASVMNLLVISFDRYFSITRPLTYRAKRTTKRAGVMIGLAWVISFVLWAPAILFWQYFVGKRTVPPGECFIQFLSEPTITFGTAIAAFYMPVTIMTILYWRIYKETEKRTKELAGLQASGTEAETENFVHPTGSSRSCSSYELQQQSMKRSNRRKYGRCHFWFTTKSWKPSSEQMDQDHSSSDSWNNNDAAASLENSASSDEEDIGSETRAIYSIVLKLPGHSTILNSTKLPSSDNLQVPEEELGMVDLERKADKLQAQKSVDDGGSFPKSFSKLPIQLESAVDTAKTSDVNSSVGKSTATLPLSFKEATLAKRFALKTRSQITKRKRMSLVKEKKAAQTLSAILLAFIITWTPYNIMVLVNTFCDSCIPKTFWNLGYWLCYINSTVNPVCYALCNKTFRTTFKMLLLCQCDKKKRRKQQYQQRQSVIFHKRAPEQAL

| Compound | Ratio IC50 [1] | Ratio IC50 (Homo sapiens) | IC50 (Nitric oxide synthase 1 [2]) | IC50 [3] | IC50 (Nitric oxide synthase 3 [4]) | also measured |
| --- | --- | --- | --- | --- | --- | --- |
| N=C(Nc1ccc2c(c1)N(C1CCSCC1)CC2)c1cccs1 | 0.5 | 10 |  |  |  |  |
| CN[C@H]1CC[C@H](N2CCc3ccc(NC(=N)c4cccs4)cc32)CC1 |  |  | 2.12 µM | 189 µM | 237 µM |  |
| N=C(Nc1cc2c(cc1F)CCN2C1CCNCC1)c1cccs1 | 26 | 13 | 18.8 µM | 481 µM | 243 µM |  |
| N=C(Nc1ccc2c(c1)N(C1CCNC1)CC2)c1cccs1 (racemic) | 50 | 40 | 0.18 µM | 8.94 µM | 7.17 µM |  |
| CN[C@H]1CC[C@H](N2CCc3cc(F)c(NC(=N)c4cccs4)cc32)CC1 | 91 | 41 | 5.75 µM | 522 µM | 231 µM |  |
| CN[C@H]1CC[C@@H](N2CCc3cc(F)c(NC(=N)c4cccs4)cc32)CC1 | 154 | 38 | 5.82 µM | 897 µM | 220 µM |  |
| N=C(Nc1ccc2c(c1)N(CCN1CC[C@@H](O)C1)CC2)c1cccs1 | 62 | 71 |  |  |  |  |
| CN[C@H]1CC[C@@H](N2CCc3ccc(NC(=N)c4cccs4)cc32)CC1 |  |  | 0.37 µM | 83 µM | 195 µM | inhibition [5]: 59%; MPE (Rattus norvegicus [6]): 66%; inhibition [7]: 95%; inhibition [8]: 58%; IC50 [9]: 2.34 µM; inhibition [10]: 69%; inhibition (Rattus norvegicus [11]): 72%; IC50 [12]: 4.4 µM; inhibition [13]: 80%; Activity (Rattus norvegicus [14]): Active; inhibition [15]: 60%; inhibition [16]: 52%; Activity [17]: Not Active; IC50 (Nitric oxide synthase 1 [18]): 1.93 µM; inhibition [19]: 85%; inhibition [20]: 86%; Activity [21]: Not Active; inhibition [22]: 90%; IC50 (Nitric oxide synthase 3 [23]): 4.16 µM; inhibition [24]: 80% |
| CN1CCC[C@H]1CCN1CCCc2cc(NC(=N)c3cccs3)ccc21 |  |  |  |  |  | Activity [17]: Active; Activity [21]: Active; IC50 [25]: 4.7 µM |
| N=C(Nc1ccc2c(c1)N(CCNCCO)CC2)c1cccs1 | 49 | 48 |  |  |  |  |

Further lines, with some results ahead:

| Ratio IC50 [1] | Ratio IC50 (Homo sapiens) | IC50 (Nitric oxide synthase 1 [2]) | IC50 [3] | IC50 (Nitric oxide synthase 3 [4]) | Compound | also measured |
| --- | --- | --- | --- | --- | --- | --- |
|  |  | 0.11 µM | 6.79 µM | 7.12 µM | NC(=Nc1ccc2c(c1)N(CCN1CC[C@@H](O)C1)CC2)c1cccs1 |  |
|  |  | 2.07 µM | 1.12 µM | 21.5 µM | NC(=Nc1ccc2c(c1)N(C1CCSCC1)CC2)c1cccs1 |  |
|  |  | 0.54 µM | 2.39 µM | 99 µM | NC(=Nc1ccc2c(c1)N(C1CCNCC1)CC2)c1cccs1 |  |
| 4 | 183 |  |  |  | N=C(Nc1ccc2c(c1)N(C1CCNCC1)CC2)c1cccs1 |  |
|  | 26 |  |  |  | N=C(Nc1ccc2c(c1)N(C1CCOCC1)CC2)c1cccs1 |  |
|  |  | 3.26 µM | > 100 µM | 84.8 µM | NC(=Nc1ccc2c(c1)N(C1CCOCC1)CC2)c1cccs1 |  |
|  |  | 0.07 µM | 3.41 µM | 3.36 µM | NC(=Nc1ccc2c(c1)N(CCNCCO)CC2)c1cccs1 |  |
|  | 27 |  |  |  | N=C(Nc1ccc2c(c1)N(C1CCCCC1)CC2)c1cccs1 |  |
|  |  | 4.07 µM | > 100 µM | 109 µM | NC(=Nc1ccc2c(c1)N(C1CCCCC1)CC2)c1cccs1 |  |

Reference: ChEMBL document CHEMBL1955837 (J Med Chem, 2012)
